As a reminder, the solubility is the concentration that dissolves in the medium under given conditions. The term fraction unbound denotes free concentration divided by total concentration. As usually defined, the IC50 is the concentration at which inhibition is half-maximal. One may read the Emax as the maximal effect, on the per cent scale that the assay sets. In general, pKa refers to the pH at which an ionisable group is half protonated. Broadly, the half-life is the time needed for the level to fall by half in the phase considered. One may read the bioavailability as the share of a dose that reaches the circulation, judged against a reference dose that is usually intravenous.

One series deals with T1, Cytochrome P450 1A2 (Homo sapiens, UniProt P05177).
T1 sequence (P05177 whole entry): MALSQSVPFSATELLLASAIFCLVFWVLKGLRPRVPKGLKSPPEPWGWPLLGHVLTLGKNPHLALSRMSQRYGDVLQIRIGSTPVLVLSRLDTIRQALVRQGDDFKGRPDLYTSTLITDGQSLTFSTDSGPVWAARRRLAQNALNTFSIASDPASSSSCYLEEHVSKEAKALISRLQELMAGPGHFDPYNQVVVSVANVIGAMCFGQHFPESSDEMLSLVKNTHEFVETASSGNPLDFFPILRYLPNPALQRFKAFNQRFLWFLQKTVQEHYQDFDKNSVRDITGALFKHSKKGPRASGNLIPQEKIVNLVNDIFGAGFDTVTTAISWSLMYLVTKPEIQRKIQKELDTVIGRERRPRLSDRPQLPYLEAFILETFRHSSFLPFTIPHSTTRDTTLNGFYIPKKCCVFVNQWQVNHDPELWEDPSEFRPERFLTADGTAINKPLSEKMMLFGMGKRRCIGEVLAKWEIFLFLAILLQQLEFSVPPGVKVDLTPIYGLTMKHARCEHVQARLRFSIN
Put plainly: Inhibition of CYP1A2 in human liver microsomes. To be noted: human, microsomes. It counts as ADME. Summed up:
(§1)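 High-throughput human liver microsome panel of five CYP isoforms; inhibition reported as IC50.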
(Liver microsomes are vesicles of endoplasmic reticulum, rich in cytochrome P450 enzymes.)

A short description of series [1]: Solubility of compound in phosphate buffer at pH 7.4 incubated for 24 hrs at 25 degree C. It counts as physicochemical. Put shortly:
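Aqueous phosphate buffer pH 7.4, compound added from DMSO stock, equilibrated 24 h at 25 °C.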

The nature of series [2]: Fraction unbound in human plasma by equilibrium dialysis method. It counts as ADME, cell-free. Summed up:
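Fraction unbound measured from DMSO stock by equilibrium dialysis in 10% human plasma.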
(In general: In equilibrium dialysis only unbound substance equilibrates across the membrane.)

Series [3] is described as follows: Fraction unbound in dog plasma. The series is classed as ADME, cell-free, Canis lupus familiaris.
In a further series the target is Cytochrome P450 2D6 (Homo sapiens, UniProt P10635). Description: Inhibition of CYP2D6 in human liver microsomes. It counts as ADME. Summed up:
as §1

The target of a further series is Cytochrome P450 3A4 (Homo sapiens, UniProt P08684). Description: Inhibition of CYP3A4 in human liver microsomes. It counts as ADME. Put shortly: as §1
Chain of Cytochrome P450 3A4 (P08684 whole entry): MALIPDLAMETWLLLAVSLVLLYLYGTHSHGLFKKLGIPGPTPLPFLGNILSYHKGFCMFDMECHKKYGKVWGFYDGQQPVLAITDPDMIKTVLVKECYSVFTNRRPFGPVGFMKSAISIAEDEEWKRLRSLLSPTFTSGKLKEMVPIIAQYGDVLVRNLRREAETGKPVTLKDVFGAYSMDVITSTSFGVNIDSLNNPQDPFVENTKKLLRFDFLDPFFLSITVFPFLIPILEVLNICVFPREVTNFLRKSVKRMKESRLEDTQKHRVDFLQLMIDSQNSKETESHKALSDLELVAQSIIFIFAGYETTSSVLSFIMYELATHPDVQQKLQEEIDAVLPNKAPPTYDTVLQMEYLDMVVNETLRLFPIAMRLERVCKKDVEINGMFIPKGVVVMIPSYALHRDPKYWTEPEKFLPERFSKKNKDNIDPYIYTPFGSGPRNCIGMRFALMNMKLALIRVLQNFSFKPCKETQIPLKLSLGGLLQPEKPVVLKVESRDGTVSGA
Series [4] deals with T2, Estrogen receptor (Homo sapiens) (UniProt P03372).
T2 sequence (whole entry): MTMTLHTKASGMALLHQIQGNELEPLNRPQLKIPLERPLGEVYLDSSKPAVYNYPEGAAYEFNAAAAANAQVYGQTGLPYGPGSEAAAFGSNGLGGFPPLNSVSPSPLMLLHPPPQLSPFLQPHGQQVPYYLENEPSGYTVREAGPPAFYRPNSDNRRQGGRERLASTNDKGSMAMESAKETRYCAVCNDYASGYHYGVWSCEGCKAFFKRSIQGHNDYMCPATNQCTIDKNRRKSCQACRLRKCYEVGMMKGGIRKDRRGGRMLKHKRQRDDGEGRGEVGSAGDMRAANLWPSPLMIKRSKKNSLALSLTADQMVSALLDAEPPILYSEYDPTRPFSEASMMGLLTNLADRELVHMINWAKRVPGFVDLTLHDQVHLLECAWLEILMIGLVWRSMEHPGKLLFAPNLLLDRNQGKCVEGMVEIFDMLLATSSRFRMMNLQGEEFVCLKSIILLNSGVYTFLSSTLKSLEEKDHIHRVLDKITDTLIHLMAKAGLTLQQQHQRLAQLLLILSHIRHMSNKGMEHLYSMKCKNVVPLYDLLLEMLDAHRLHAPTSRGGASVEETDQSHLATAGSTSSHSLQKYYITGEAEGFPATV
Description: Induction of ERalpha degradation in human MCF7 cells assessed as maximum degradation incubated for 18 to 24 hrs by Alexa fluor 488/Hoechst staining based immunofluorescence imaging analysis relative to fulvestrant. It counts as cell-based. Conditions: time lower […], time upper […].

Series [5] can be described thus: Fraction unbound in mouse plasma. It counts as ADME, cell-free.
Series [6] in a line: Fraction unbound in rat plasma. The series is classed as ADME, cell-free.
Series [7] addresses T2, Estrogen receptor (Homo sapiens). Description: Induction of ERalpha degradation in human MCF7 cells assessed as decrease in ER-alpha level at 0.1 uM by Western blot analysis relative to fulvestrant. The series is classed as cell-based. The arrangement: scale not given: the % may be the effect or the level left.
Series [8] can be described thus: Volume of distribution at steady state in rat at 0.5 mg/kg, iv or 1 mg/kg, po. It counts as ADME, organism-based. Conditions: in vivo, read-out: Vdss. Put shortly:
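Rat dosed IV at 0.5 mg/kg and PO at 1 mg/kg, both formulated in 5% DMSO:95% hydroxypropyl-β-cyclodextrin (30% w/v), at 1 mL/kg IV and 4 mL/kg PO. Vdss (L/kg) derived from the pharmacokinetic profile after dosing.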

Series [9] concerns the target T2, Estrogen receptor (Homo sapiens). Description: Induction of ERalpha degradation in human CAMA1 cells assessed as decrease in ER-alpha level at 0.1 uM by Western blot analysis relative to fulvestrant. The series is classed as cell-based. The arrangement: scale not given: the % may be the effect or the level left. To be noted: CAMA-1. Put shortly:
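Western blot for ERα in MCF-7 and CAMA-1 cells after treatment at 0.1 µM. ER level is expressed as % degradation relative to fulvestrant, from a single experiment (n = 1).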
A general note: A western blot detects proteins with antibodies after separation by electrophoresis.

Series [10] in a line: Dissociation constant, dibasic pKa of compound in 0.1 M potassium chloride in presence of azetidine by UV-vis spectroscopy. The series is classed as physicochemical.
In series [11] the target is T3, Estrogen receptor (Homo sapiens, UniProt P03372).
T3 sequence (P03372 whole entry): T2 sequence (whole entry)
Put plainly: Displacement of fluormone ES2 green reagent from human GST-tagged ERalpha LBD (282 to 595 residues) expressed in baculovirus infected insect cells incubated for 1 hrs by TR-FRET Lanthascreen assay.

In the next series the target is Cytochrome P450 2C9 (Homo sapiens, UniProt P11712). Description: Inhibition of CYP2C9 in human liver microsomes. It counts as ADME. To be noted: human, microsomes. Put shortly: as §1
Chain of Cytochrome P450 2C9 (P11712 whole entry): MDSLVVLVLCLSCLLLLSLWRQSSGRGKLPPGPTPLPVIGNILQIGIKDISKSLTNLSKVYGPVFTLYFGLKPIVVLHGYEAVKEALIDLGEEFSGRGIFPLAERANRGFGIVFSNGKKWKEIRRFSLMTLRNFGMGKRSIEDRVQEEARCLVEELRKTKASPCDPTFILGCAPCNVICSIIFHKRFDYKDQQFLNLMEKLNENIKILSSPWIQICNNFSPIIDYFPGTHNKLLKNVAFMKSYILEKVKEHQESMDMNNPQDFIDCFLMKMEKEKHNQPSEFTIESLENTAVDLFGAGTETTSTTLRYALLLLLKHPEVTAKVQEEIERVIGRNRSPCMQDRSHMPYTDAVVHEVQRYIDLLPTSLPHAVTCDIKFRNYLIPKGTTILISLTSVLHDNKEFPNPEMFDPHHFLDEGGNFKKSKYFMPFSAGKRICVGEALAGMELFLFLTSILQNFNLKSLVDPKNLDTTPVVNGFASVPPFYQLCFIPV
In the next series the target is Cytochrome P450 2C19 (Homo sapiens, UniProt P33261). Description: Inhibition of CYP2C19 in human liver microsomes. The series is classed as ADME. Conditions: human, microsomes. Summed up: as §1
Chain of Cytochrome P450 2C19 (P33261 whole entry): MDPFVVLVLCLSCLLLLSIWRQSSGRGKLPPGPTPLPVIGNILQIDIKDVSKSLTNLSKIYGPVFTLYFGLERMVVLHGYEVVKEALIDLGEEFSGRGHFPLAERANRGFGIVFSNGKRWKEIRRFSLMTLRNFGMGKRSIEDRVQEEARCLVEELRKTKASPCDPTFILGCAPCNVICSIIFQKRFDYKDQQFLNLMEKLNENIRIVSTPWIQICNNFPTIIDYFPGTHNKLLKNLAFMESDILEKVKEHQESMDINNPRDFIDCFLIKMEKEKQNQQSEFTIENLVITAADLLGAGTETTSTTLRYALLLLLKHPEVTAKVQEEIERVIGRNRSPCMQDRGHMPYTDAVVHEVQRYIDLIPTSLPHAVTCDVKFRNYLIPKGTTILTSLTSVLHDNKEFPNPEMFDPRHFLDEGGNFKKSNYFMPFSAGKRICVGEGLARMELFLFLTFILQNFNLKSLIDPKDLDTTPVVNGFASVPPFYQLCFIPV
A short description of series [12]: Half-life in rat at 0.5 mg/kg, iv or 1 mg/kg, po. It counts as ADME, organism-based. To be noted: in vivo. Put shortly: (§2)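 Rat PK: single IV dose 0.5 mg/kg and oral dose 1 mg/kg, formulated in 5% DMSO:95% hydroxypropyl-β-cyclodextrin (30% w/v), dosed at 1 mL/kg IV and 4 mL/kg PO.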
Series [13] can be described thus: Intrinsic clearance in rat hepatocytes assessed per million cells. It counts as ADME, cell-based, Hepatocyte. Conditions: read-out: CLH. Summed up: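 Hepatocyte intrinsic clearance measured from DMSO stock in isolated hepatocytes diluted to 1x10⁶ cells/mL; rate expressed as µl/min/10⁶ cells.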
Series [14] in a line: Clearance in rat at 0.5 mg/kg, iv or 1 mg/kg, po. It counts as ADME, organism-based. Conditions: in vivo. Put shortly:
as §2

Series [15] can be described thus: Oral bioavailability in rat at 1 mg/kg. It counts as ADME, organism-based. Conditions: in vivo. Summed up:
as §2

Series [16] can be described thus: Dissociation constant, dibasic pKa of compound in 0.1 M potassium chloride in presence of piperidine by UV-vis spectroscopy. The series is classed as physicochemical.
In series [17] the target is T3, Estrogen receptor. Description: Induction of ERalpha degradation in human MCF7 cells assessed as decrease in ER-alpha level incubated for 18 to 24 hrs by Alexa fluor 488/Hoechst staining based immunofluorescence imaging analysis. The series is classed as cell-based. Put shortly:
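ER degradation in MCF-7 cells via cellular degradation assay; n ≥ 2, degradation also expressed as %Dmax relative to fulvestrant.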

Chain of Cytochrome P450 2D6 (P10635 whole entry): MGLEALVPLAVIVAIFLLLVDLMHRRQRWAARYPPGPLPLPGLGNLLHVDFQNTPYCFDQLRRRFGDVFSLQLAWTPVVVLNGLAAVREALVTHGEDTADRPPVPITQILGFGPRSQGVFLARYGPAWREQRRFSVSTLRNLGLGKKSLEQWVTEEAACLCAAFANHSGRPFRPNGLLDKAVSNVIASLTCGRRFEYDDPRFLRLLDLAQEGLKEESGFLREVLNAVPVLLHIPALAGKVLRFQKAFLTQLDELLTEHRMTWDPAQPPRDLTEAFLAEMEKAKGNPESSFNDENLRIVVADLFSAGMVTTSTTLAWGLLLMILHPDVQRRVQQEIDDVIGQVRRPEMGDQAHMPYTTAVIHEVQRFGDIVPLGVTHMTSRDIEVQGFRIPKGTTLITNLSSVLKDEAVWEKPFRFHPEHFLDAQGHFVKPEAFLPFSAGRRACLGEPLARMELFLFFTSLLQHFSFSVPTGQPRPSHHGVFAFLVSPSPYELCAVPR

For the compound `COc1cc(NC2CN(CCCF)C2)ccc1[C@@H]1c2ccc3[nH]ncc3c2C[C@@H](C)N1CC1(F)CC1`, the “inhibition (INH)” value against Cytochrome P450 1A2, at Cytochrome P450 2C9 and against Cytochrome P450 2C19 was “Not Active” each time. This compound had a solubility at 24 h in series [1] of more than 900 µM. Further, the fraction unbound was determined as 0.34 in series [2], 0.22 in series [3], 0.39 in series [5] and 0.51 in series [6]. The IC50 at Cytochrome P450 2D6 was 1200 nM; against Cytochrome P450 3A4 it was 11000 nM; on Estrogen receptor [11], 7.94 nM; at Estrogen receptor [17], 0.316 nM. In addition, in series [4], the Emax turned out to be 96%. Moreover, the Activity was determined as 89% in [7] and 84% in [9]. In series [8], the Vd is 71 L/kg. Moreover, the pKa in [10] is 8.7; in [16], 7.8. The half-life in series [12] was 11 h. In addition, in series [13], the hepatocyte CLint is 7 µL/min/1e6 cells. Also, in series [14], the clearance was determined as 125 mL/min/kg. In addition, in [15], the bioavailability stood at 3%.
